In ChEMBL document CHEMBL1138562, “2,3-Disubstituted-1,4-naphthoquinones, 12H-benzo[b]phenothiazine-6,11-diones and related compounds: synthesis and biological evaluation as potential antiproliferative and antifungal agents” (2009):
In brackets after ≈: the same amount, converted by molar mass. Activity calls are given as the source filed them. No cut-off for these calls is given here.

Columns and labels:
Sporothrix schenckii = experiment: Antifungal activity against Sporothrix schenckii after 72 hrs by micro broth dilution method; type: functional
Procedure, shortened: (§1)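 Micro broth dilution per NCCLS in RPMI 1640 buffered with MOPS. Inoculum 1-5 × 10³ cells/mL. Plates kept in a moist chamber at 35 °C. Absorbance read at 492 nm after 48 h (C. albicans, C. parapsilosis), 72 h (A. fumigatus, S. schenckii, C. neoformans) or 96 h (T. mentagrophytes). MIC taken as 90% growth inhibition versus control.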

Cryptococcus neoformans = experiment: Antifungal activity against Cryptococcus neoformans after 72 hrs by micro broth dilution method; type: functional; procedure, shortened: as §1
[1] = tested on: Trichophyton mentagrophytes; experiment: Antifungal activity against Trichophyton mentagrophytes after 96 hrs by micro broth dilution method; type: functional; procedure, shortened: as §1
HeLa [2] = experiment: Antiproliferative activity against human HeLa cells at 1 uM after 24 hrs by sulforhodamine B assay; type: functional
Procedure, shortened: (§2)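 HeLa cells grown in Eagle's MEM with 10% FBS at 37 °C under 5% CO2. Seeded at 1 × 10⁵ cells/mL and medium replaced after 24 h. Compounds added from DMSO stocks (final DMSO below 0.1%; DMSO vehicle as control) for one cell cycle (24 h). Cells stained with 0.4% sulforhodamine B and protein-bound dye read at 560 nm.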

Aspergillus fumigatus = experiment: Antifungal activity against Aspergillus fumigatus after 72 hrs by micro broth dilution method; type: functional; procedure, shortened: as §1
Candida parapsilosis = experiment: Antifungal activity against Candida parapsilosis ATCC 22019 after 48 hrs by micro broth dilution method; type: functional; details: Lodderomyces parapsilosis, ATCC 22019, 48 h; procedure, shortened: as §1
Candida albicans = experiment: Antifungal activity against Candida albicans after 48 hrs by micro broth dilution method; type: functional; procedure, shortened: as §1
HeLa [3] = experiment: Antiproliferative activity against human HeLa cells at 5 uM after 24 hrs by sulforhodamine B assay; type: functional; procedure, shortened: as §2
HeLa [4] = experiment: Antiproliferative activity against human HeLa cells at 20 uM after 24 hrs by sulforhodamine B assay; type: functional; procedure, shortened: as §2
HeLa [5] = experiment: Induction of apoptosis in human HeLa cells assessed as cell population at mitosis at 10 uM after 24 hrs; type: functional
Procedure, shortened: (§3)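 HeLa cells grown on coverslips and exposed 24 h to compound (5, 10, 20 µM or none). Microtubules stained with mouse anti-α-tubulin and FITC anti-mouse IgG, chromosomes with DAPI. Mitotic cells scored by fluorescence microscopy.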

HeLa [6] = experiment: Induction of apoptosis in human HeLa cells at 5 uM after 24 hrs by annexin 5-propidium iodide staining mathod; type: functional, cell-based
Procedure, shortened: (§4)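 HeLa cells grown on coverslips at 5 × 10⁴ cells/mL and incubated 24 h with 5 µM compound. Stained with FITC-Annexin V (early apoptosis) and propidium iodide (late apoptosis/necrosis) using a kit. Imaged by DIC for morphology and by fluorescence.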

HeLa [7] = experiment: Induction of apoptosis in human HeLa cells assessed as cell population at mitosis at 20 uM after 24 hrs; type: functional; procedure, shortened: as §3
HeLa [8] = experiment: Induction of apoptosis in human HeLa cells assessed as cell population at mitosis at 5 uM after 24 hrs; type: functional; procedure, shortened: as §3
HeLa [9] = experiment: Induction of apoptosis in human HeLa cells assessed as morphological changes at 5 uM after 24 hrs by differential interference contrast microscopy; type: functional, cell-based; procedure, shortened: as §4
HeLa [10] = experiment: Antiproliferative activity against human HeLa cells at 34 uM after 24 hrs by sulforhodamine B assay; type: functional
HeLa [11] = experiment: Induction of apoptosis in human HeLa cells assessed as blockade of cell cycle progression at mitosis after 24 hrs; type: functional, cell-based; procedure, shortened: as §3

Molecule	MIC (Sporothrix schenckii) [µg/mL]	MIC (Cryptococcus neoformans) [µg/mL]	MIC [1] [µg/mL]	inhibition at 1 µM (HeLa [2]) [%]	MIC (Aspergillus fumigatus) [µg/mL]	MIC (Candida parapsilosis) [µg/mL]	MIC (Candida albicans) [µg/mL]	inhibition at 5 µM (HeLa [3]) [%]	inhibition at 20 µM (HeLa [4]) [%]	Activity (HeLa [5]) [%]	Activity (HeLa [6])	Activity (HeLa [7]) [%]	Activity (HeLa [8]) [%]	Activity (HeLa [9])	inhibition at 34 µM (HeLa [10]) [%]	Activity (HeLa [11])
O=C1C(Sc2cccc3ccccc23)=C(Sc2cccc3ccccc23)C(=O)c2ccccc21	> 50	> 50	> 50	22	> 50	> 50	> 50	30	46	–	–	–	–	–	–	–
COc1cccc(SC2=C(Sc3cccc(OC)c3)C(=O)c3ccccc3C2=O)c1	> 50	> 50	50 (≈ 115 µM)	64	> 50	> 50	> 50	76	100	3.8	Active	4.2	3.5	Active	–	–
O=C1C(Cl)=C(Cl)C(=O)c2ccccc21 [Dichlon]	0.78 (≈ 3.44 µM)	3.12 (≈ 13.7 µM)	1.56 (≈ 6.87 µM)	28	1.56 (≈ 6.87 µM)	1.56 (≈ 6.87 µM)	0.78 (≈ 3.44 µM)	43	49	–	–	–	–	–	–	–
NYSTATIN	13.2	3.5	–	–	–	–	7.8	–	–	–	–	–	–	–	–	–
C[C@@H]1[C@H](O)[C@@H](C)/C=C/C=C/C=C/C=C/C=C/C=C/C=C/[C@H](O[C@@H]2O[C@H](C)[C@@H](O)[C@H](N)[C@@H]2O)C[C@@H]2O[C@](O)(C[C@@H](O)C[C@@H](O)[C@H](O)CC[C@@H](O)C[C@@H](O)CC(=O)O[C@H]1C)C[C@H](O)[C@H]2C(=O)O [AMPHOTERICIN B]	–	0.78 (≈ 0.844 µM)	1.56 (≈ 1.69 µM)	–	–	–	0.39 (≈ 0.422 µM)	–	–	–	–	–	–	–	–	–
COc1ccc2[nH]c3c(=O)c4ccccc4c(=O)c=3sc2c1	> 50	> 50	50 (≈ 162 µM)	8.5	> 50	> 50	> 50	20	77	–	–	–	–	–	–	–
O=C1C(Cl)=C(Sc2ccccc2)C(=O)c2ccccc21	1.56 (≈ 5.19 µM)	6.25 (≈ 20.8 µM)	1.56 (≈ 5.19 µM)	15	12.5 (≈ 41.6 µM)	6.25 (≈ 20.8 µM)	6.25 (≈ 20.8 µM)	29	73	–	–	–	–	–	–	–
COc1ccc2c(c1OC)C(=O)O[C@@H]2[C@H]1c2c(cc3c(c2OC)OCO3)CCN1C [NOSCAPINE]	–	–	–	–	–	–	–	–	–	–	–	–	–	–	50	–
O=C1C(Sc2ccccc2)=C(Sc2ccccc2)C(=O)c2ccccc21	50 (≈ 134 µM)	> 50	> 50	51	> 50	> 50	> 50	60	100	–	Active	–	–	Active	–	inactive
O=C1C(Cl)=C(Sc2cccc3ccccc23)C(=O)c2ccccc21	6.25 (≈ 17.8 µM)	50 (≈ 143 µM)	6.25 (≈ 17.8 µM)	0	50 (≈ 143 µM)	50 (≈ 143 µM)	50 (≈ 143 µM)	22	69	–	–	–	–	–	–	–
Clc1ccc(COC(Cn2ccnc2)c2ccc(Cl)cc2Cl)c(Cl)c1 (stereo not given) [MICONAZOLE]	–	12.5 (≈ 30 µM)	< 0.78	–	12.5 (≈ 30 µM)	–	25 (≈ 60.1 µM)	–	–	–	–	–	–	–	–	–
COc1cccc(SC2=C(Cl)C(=O)c3ccccc3C2=O)c1	3.12 (≈ 9.43 µM)	25 (≈ 75.6 µM)	3.12 (≈ 9.43 µM)	39	25 (≈ 75.6 µM)	25 (≈ 75.6 µM)	25 (≈ 75.6 µM)	48	74	–	–	–	–	–	–	–
O=c1c2[nH]c3ccc4ccccc4c3sc=2c(=O)c2ccccc12	50 (≈ 152 µM)	> 50	> 50	12	> 50	> 50	> 50	19	42	–	–	–	–	–	–	–
OC(Cn1cncn1)(Cn1cncn1)c1ccc(F)cc1F [FLUCONAZOLE]	2 (≈ 6.53 µM)	1 (≈ 3.27 µM)	0.5 (≈ 1.63 µM)	–	2 (≈ 6.53 µM)	2 (≈ 6.53 µM)	1 (≈ 3.27 µM)	–	–	–	–	–	–	–	–	–
O=c1c2[nH]c3ccccc3sc=2c(=O)c2ccccc12	50 (≈ 179 µM)	> 50	> 50	5.5	> 50	> 50	> 50	6.5	42	–	–	–	–	–	–	–
